In ChEMBL document CHEMBL4689842, “EUbOPEN Chemogenomics Library wave 1” (2021):
Several values for one entry are separate records, joined by “and”; a condition that tells them apart may be missing. Equal values may be shown once.

Tests used:
Type in all cases: toxicity, cell-based
Fibroblast [1] = experiment: Multiplex assay against human fibroblast; details: 10 µM, compound concentration 10 uM
In short: (§1)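 Four dyes were applied at seeding to live cells: Hoechst33342, BioTracker Green Microtubule Cytoskeleton Dye, MitoTracker Red and Annexin V Alexa Fluor 680. Imaging after compound addition used a CQ1 microscope at 37°C and 5% CO2. CellPathfinder machine-learning gating then sorted cells into Hoechst high-intensity objects or normal cells, normal cells into healthy, pyknosed or fragmented nuclei, and pyknosed cells into mitotic or apoptotic, with tubulin, mitochondrial-mass and membrane-permeability phenotypes given as per cents of healthy-nucleus cells.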

HEK-293T [2] = experiment: Multiplex assay against HEK293T; details: human, 10 µM, compound concentration 10 uM; in short: as §1;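 on Population Tubulin-Different-Phenotype (%): share of the cells with healthy nuclei that show this phenotype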
U2OS [3] = experiment: Multiplex assay against U2OS; details: human, 10 µM, compound concentration 10 uM; in short: as §1
HEK-293T [4] = experiment: Incucyte cell viability with HEK293T; details: human, 10 µM, compound concentration 10 uM; further: filed as whole numbers so only -1 and 0 and 1 occur
Fibroblast [5] = experiment: Incucyte cell viability with human fibroblast; details: 10 µM, compound concentration 10 uM; further: filed as whole numbers so only -1 and 0 and 1 occur
U2OS [6] = experiment: Incucyte cell viability with U2OS; details: human, 10 µM, compound concentration 10 uM; further: filed as whole numbers so only -1 and 0 and 1 occur
[7] = 0 h, replicate number 1, timepoint 0 hours
[8] = 6 h, replicate number 1, timepoint 6 hours
[9] = 6 h, replicate number 2, timepoint 6 hours
[10] = 12 h, replicate number 1, timepoint 12 hours
[11] = 18 h, replicate number 1, timepoint 18 hours
[12] = 24 h, replicate number 1, timepoint 24 hours
[13] = 0 h, replicate number 2, timepoint 0 hours

## C[C@@H]1CN(c2cc(-c3nn(C)c4ccc(OC5(C)CC5)cc34)ncn2)C[C@H](C)O1 [MLi-2-NC]
Fibroblast [1]; 12 h, replicate 1
  Population Apoptotic (%): 65% and 70%
  Population Fragmented Nuclei (%): 24% and 21%
  Population Healthy Nuclei (%): 59% and 61%
  Population Hoechst High Intensity Objects (%): 9% and 12%
  Population Mitochondria Different-Phenotype (%): 3%
  Population Mitotic Cells (%): 34% and 29%
  Population Normal (%): 90% and 87%
  Population Pyknosed Nuclei (%): 16%
  Total Cell Count: 234 and 261
Fibroblast [1]; 12 h, replicate 2
  Population Apoptotic (%): 42% and 50%
  Population Fragmented Nuclei (%): 44% and 53%
  Population Healthy Nuclei (%): 36% and 42%
  Population Hoechst High Intensity Objects (%): 32% and 43%
  Population Membrane Permeable-Phenotype (%): 21% and 15%
  Population Mitochondria Different-Phenotype (%): 7% and 10%
  Population Mitotic Cells (%): 57% and 50%
  Population Normal (%): 67% and 56%
  Population Tubulin-Different-Phenotype (%): 21% and 20%
  Total Cell Count: 56 and 83
Fibroblast [1]; 24 h, replicate 1
  Population Apoptotic (%): 45% and 61%
  Population Fragmented Nuclei (%): 25% and 27%
  Population Healthy Nuclei (%): 59% and 56%
  Population Hoechst High Intensity Objects (%): 12% and 11%
  Population Membrane Permeable-Phenotype (%): 9% and 7%
  Population Mitochondria Different-Phenotype (%): 3% and 9%
  Population Mitotic Cells (%): 54% and 38%
  Population Normal (%): 87% and 88%
  Population Pyknosed Nuclei (%): 14% and 16%
  Population Tubulin-Different-Phenotype (%): 8% and 22%
  Total Cell Count: 282 and 230
Fibroblast [1]; 24 h, replicate 2
  Population Apoptotic (%): 62% and 50%
  Population Fragmented Nuclei (%): 53% and 63%
  Population Healthy Nuclei (%): 21% and 28%
  Population Hoechst High Intensity Objects (%): 33% and 34%
  Population Membrane Permeable-Phenotype (%): 42% and 23%
  Population Mitotic Cells (%): 37% and 50%
  Population Normal (%): 66% and 65%
  Population Tubulin-Different-Phenotype (%): 42% and 30%
  Total Cell Count: 48 and 70
HEK-293T [2]; 12 h, replicate 1
  Population Apoptotic (%): 9% and 22%
  Population Fragmented Nuclei (%): 18% and 14%
  Population Healthy Nuclei (%): 55% and 62%
  Population Hoechst High Intensity Objects (%): 10% and 16%
  Population Membrane Permeable-Phenotype (%): 4% and 3%
  Population Mitochondria Different-Phenotype (%): 5% and 6%
  Population Mitotic Cells (%): 90% and 77%
  Population Normal (%): 89% and 83%
  Population Pyknosed Nuclei (%): 25% and 23%
  Total Cell Count: 441 and 673
HEK-293T [2]; 12 h, replicate 2
  Population Apoptotic (%): 6% and 12%
  Population Fragmented Nuclei (%): 7% and 4%
  Population Healthy Nuclei (%): 87% and 89%
  Population Hoechst High Intensity Objects (%): 2% and 3%
  Population Membrane Permeable-Phenotype (%): 2%
  Population Mitochondria Different-Phenotype (%): 8% and 14%
  Population Mitotic Cells (%): 93% and 87%
  Population Normal (%): 97% and 96%
  Population Pyknosed Nuclei (%): 4% and 6%
  Population Tubulin-Different-Phenotype (%): 5% and 14%
  Total Cell Count: 1849 and 1412
HEK-293T [2]; 24 h, replicate 1
  Population Apoptotic (%): 11% and 25%
  Population Fragmented Nuclei (%): 16% and 12%
  Population Healthy Nuclei (%): 72% and 75%
  Population Hoechst High Intensity Objects (%): 6% and 11%
  Population Membrane Permeable-Phenotype (%): 3%
  Population Mitochondria Different-Phenotype (%): 1% and 5%
  Population Mitotic Cells (%): 88% and 74%
  Population Normal (%): 93% and 88%
  Population Pyknosed Nuclei (%): 10% and 12%
  Total Cell Count: 505 and 711
HEK-293T [2]; 24 h, replicate 2
  Population Apoptotic (%): 3% and 7%
  Population Fragmented Nuclei (%): 24% and 13%
  Population Healthy Nuclei (%): 73% and 83%
  Population Hoechst High Intensity Objects (%): 2% and 4%
  Population Membrane Permeable-Phenotype (%): 5%
  Population Mitochondria Different-Phenotype (%): 2% and 4%
  Population Mitotic Cells (%): 96% and 92%
  Population Normal (%): 97% and 95%
  Population Pyknosed Nuclei (%): 1% and 3%
  Total Cell Count: 3187 and 2081
U2OS [3]; 12 h, replicate 1
  Population Apoptotic (%): 80% and 54%
  Population Fragmented Nuclei (%): 2%
  Population Healthy Nuclei (%): 93% and 87%
  Population Hoechst High Intensity Objects (%): 4% and 5%
  Population Membrane Permeable-Phenotype (%): 19% and 9%
  Population Mitochondria Different-Phenotype (%): 14% and 30%
  Population Mitotic Cells (%): 20% and 45%
  Population Normal (%): 95% and 94%
  Population Pyknosed Nuclei (%): 3% and 7%
  Population Tubulin-Different-Phenotype (%): 16% and 29%
  Total Cell Count: 165 and 347
U2OS [3]; 12 h, replicate 2
  Population Apoptotic (%): 50% and 40%
  Population Fragmented Nuclei (%): 5% and 7%
  Population Healthy Nuclei (%): 91% and 88%
  Population Hoechst High Intensity Objects (%): 9% and 15%
  Population Membrane Permeable-Phenotype (%): 14% and 7%
  Population Mitochondria Different-Phenotype (%): 21% and 26%
  Population Mitotic Cells (%): 50% and 60%
  Population Normal (%): 90% and 84%
  Population Tubulin-Different-Phenotype (%): 14% and 41%
  Total Cell Count: 153 and 242
U2OS [3]; 24 h, replicate 1
  Population Apoptotic (%): 44% and 50%
  Population Healthy Nuclei (%): 92%
  Population Hoechst High Intensity Objects (%): 1%
  Population Membrane Permeable-Phenotype (%): 10% and 3%
  Population Mitochondria Different-Phenotype (%): 16% and 21%
  Population Mitotic Cells (%): 55% and 50%
  Population Normal (%): 98%
  Population Tubulin-Different-Phenotype (%): 16% and 32%
  Total Cell Count: 226 and 387
U2OS [3]; 24 h, replicate 2
  Population Fragmented Nuclei (%): 4% and 3%
  Population Healthy Nuclei (%): 90% and 93%
  Population Hoechst High Intensity Objects (%): 11% and 4%
  Population Membrane Permeable-Phenotype (%): 12% and 8%
  Population Mitochondria Different-Phenotype (%): 27% and 18%
  Population Normal (%): 88% and 95%
  Population Pyknosed Nuclei (%): 4% and 3%
  Population Tubulin-Different-Phenotype (%): 18% and 37%
  Total Cell Count: 183 and 245
HEK-293T [4]; [7]
  Growth Rate: 0
HEK-293T [4]; [8]
  Growth Rate: 1
HEK-293T [4]; [9]
  Growth Rate: 0
HEK-293T [4]; [10]
  Growth Rate: 0
HEK-293T [4]; [11]
  Growth Rate: 0
HEK-293T [4]; [12]
  Growth Rate: 0
Fibroblast [5]; [13]
  Growth Rate: 0
Fibroblast [5]; [8]
  Growth Rate: 0
Fibroblast [5]; [9]
  Growth Rate: 1
Fibroblast [5]; [10]
  Growth Rate: 1
Fibroblast [5]; [11]
  Growth Rate: 0
Fibroblast [5]; [12]
  Growth Rate: 0
U2OS [6]; [7]
  Growth Rate: 1
U2OS [6]; [13]
  Growth Rate: 0
U2OS [6]; [8]
  Growth Rate: 1
U2OS [6]; [10]
  Growth Rate: 1
U2OS [6]; [11]
  Growth Rate: 0
U2OS [6]; 18 h, replicate number 2, timepoint 18 hours
  Growth Rate: 1
U2OS [6]; [12]
  Growth Rate: 0
U2OS [6]; 24 h, replicate number 2, timepoint 24 hours
  Growth Rate: 1
